Reference: ChEMBL document CHEMBL1142657, “Imidazolidin-4-one derivatives of primaquine as novel transmission-blocking antimalarials” (J Med Chem, 2005)

Key:
Culicidae [1] = test: Percentage of Plasmodium berghei ANKA infected Anopheles stephensi mosquitos after treatment with the compound at a dosage of 10 umol.1/kg; format: functional
In short: (§1)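 BalbC mice were infected ip with 10⁷ P. berghei ANKA-parasitized erythrocytes. After 4 days, gametocytes and exflagellation were confirmed on Giemsa smears, and mice were randomized into groups of six. Each received a single ip dose (10 or 50 µmol/kg; controls given PBS). 2 h later, anesthetized mice were placed on Anopheles stephensi cages. Read-outs: % mosquitoes with oocysts, and mean oocysts per infected mosquito (SE).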

[2] = Mean number of Plasmodium berghei ANKA […] production in Anopheles stephensi mosquito after treatment with the compound at a dosage 0 umol.1/kg; format: functional, Culicidae; in short: as §1
Culicidae [3] = test: Percentage of Plasmodium berghei ANKA infected Anopheles stephensi mosquitos after treatment with the compound at a dosage of 50 umol.1/kg; format: functional; in short: as §1
Culicidae [4] = test: Percentage of Plasmodium berghei ANKA infected Anopheles stephensi mosquitos after treatment with the compound at a dosage of 0 umol.1/kg; format: functional; in short: as §1
[5] = Mean number of Plasmodium berghei ANKA […] production in Anopheles stephensi mosquito after treatment with the compound at a dosage 10 umol.1/kg; format: functional, Culicidae; in short: as §1
[6] = Mean number of Plasmodium berghei ANKA […] production in Anopheles stephensi mosquito after treatment with the compound at a dosage 50 umol.1/kg; format: functional, Culicidae; in short: as §1
[7] = Percent hydrolysis to the corresponding amino acid product 3, in pH 7.4 phosphate buffer at 37C after 3 days of treatment with the compound; format: ADME, Homo sapiens; settings: read-out: Hydrolysis
In short: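 Hydrolysis followed in pH 7.4 phosphate saline buffer at 37 °C. Substrate and amino acid product were measured by reversed-phase HPLC (pH 4.75 sodium acetate/acetonitrile gradient with triethylamine). Reported as % conversion after 3 days and as half-life in days.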

[8] = Percent hydrolysis to the corresponding amino acid product 3, in 80% human plasma at 37C after 3 days of treatment with the compound; format: ADME, cell-free; settings: 72 h
In short: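 Aliquots were quenched in acetonitrile and centrifuged. Supernatant went to reversed-phase HPLC (pH 4.75 sodium acetate/acetonitrile gradient with triethylamine) for substrate and amino acid product. Reported as % hydrolysis after 3 days.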

| degraded at 72 h [7] [%] | Hydrolysis [8] [%] | Structure (SMILES) | Infectedmosquitoes (Culicidae [1]) [%] | Activity [2] | Infectedmosquitoes (Culicidae [3]) [%] | Infectedmosquitoes (Culicidae [4]) [%] | Activity [5] | Activity [6] |
| --- | --- | --- | --- | --- | --- | --- | --- | --- |
|  |  | COc1cc(NC(C)CCCN2C(=O)CNC23CCCCC3)c2ncccc2c1 (stereo not drawn) | 25 | 105 | 0 | 65 | 7.4 | 0 |
| 8 |  | COc1cc(NC(C)CCCN2C(=O)[C@H](C(C)C)NC23CCCCC3)c2ncccc2c1 (stereo partly drawn) | 85 | 51 | 25 |  | 61.1 | 0.4 |
|  | 3 | COc1cc(NC(C)CCCN2C(=O)[C@H](Cc3ccccc3)NC23CCCC3)c2ncccc2c1 (stereo partly drawn) | 65 | 66.1 | 0 |  | 51.6 | 0 |
| 10 |  | COc1cc(NC(C)CCCN2C(=O)[C@H](Cc3ccccc3)NC23CCCCCC3)c2ncccc2c1 (stereo partly drawn) | 90 | 120 | 0 |  | 78.9 | 0 |
|  |  | COc1cc(NC(C)CCCN2C(=O)[C@H](C(C)C)NC2(C)C)c2ncccc2c1 (stereo partly drawn) | 25 | 105 | 5 |  | 5 | 0.9 |
|  | 16 | COc1cc(NC(C)CCCN2C(=O)CNC2(C)C)c2ncccc2c1 (stereo not drawn) | 21 | 105 | 0 |  | 6.1 | 0 |
|  |  | COc1cc(NC(C)CCCN)c2ncccc2c1 (stereo not drawn) [PRIMAQUINE] | 10 | 83.2 | 50 | 0 | 2.6 | 0 |
|  | 9 | COc1cc(NC(C)CCCN2C(=O)[C@H](C)NC23CCCCC3)c2ncccc2c1 (stereo partly drawn) | 20 | 83.2 | 0 |  | 0.8 | 0 |
|  | 5 | COc1cc(NC(C)CCCN2C(=O)[C@H](C(C)C)NC23CCCC3)c2ncccc2c1 (stereo partly drawn) | 35 | 51 | 15 |  | 4.2 | 0.5 |
|  |  | COc1cc(NC(C)CCCN2C(=O)[C@H](Cc3ccccc3)NC23CCCCC3)c2ncccc2c1 (stereo partly drawn) | 83 | 83.2 | 0 |  | 71 | 0 |
| 10 |  | COc1cc(NC(C)CCCN2C(=O)[C@H](CC(C)C)NC2(C)C)c2ncccc2c1 (stereo partly drawn) | 30 | 120 | 20 |  | 13.7 | 1 |
|  |  | COc1cc(NC(C)CCCN2C(=O)[C@H](C(C)C)NC23CCCCCC3)c2ncccc2c1 (stereo partly drawn) | 65 | 120 |  |  | 17.7 |  |
| 6 |  | COc1cc(NC(C)CCCN2C(=O)[C@H](Cc3ccccc3)NC2(C)C)c2ncccc2c1 (stereo partly drawn) | 76 | 66.1 | 0 |  | 61.2 | 0 |
